In ChEMBL document CHEMBL4177755, “Combating Drug-Resistant Fungi with Novel Imperfectly Amphipathic Palindromic Peptides” (J Med Chem, 2018):
In brackets after ≈: the same amount, converted by molar mass.

Assays:
[1] = test system: Candida albicans; assay: Fungicidal activity against Candida albicans 58288 after 96 hrs; type: functional; conditions: Candida albicans, 58288, 96 h; read-out: MFC99.9
Procedure, shortened: (§1)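 After the 48 h, 28 °C broth microdilution in MOPS-buffered RPMI 1640 (inoculum (0.5−1) × 10^3 CFU/mL), 50 μL from each well was plated on YM agar for a further 48 h at 28 °C. MFC is the lowest concentration killing at least 99.9% of cells. Triplicate, three biological replicates.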

[2] = test system: Candida albicans; assay: Fungicidal activity against fluconazole-resistant Candida albicans 56214 after 96 hrs; type: functional; conditions: Candida albicans, 56214, 96 h; read-out: MFC99.9; procedure, shortened: as §1
[3] = test system: Staphylococcus aureus; assay: Bactericidal activity against Staphylococcus aureus ATCC 29213; type: functional; conditions: read-out: MBC99.9
Procedure, shortened: (§2)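 Wells from the 24 h, 37 °C MHB microdilution plates (bacteria at a final (0.5−1) × 10^5 CFU/mL; peptide diluted in 0.2% BSA) were plated on agar and incubated overnight. MBC is the lowest concentration killing >99.9% of cells. Each test was reproduced at least 3 times.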

[4] = test system: Candida albicans; assay: Antifungal activity against Candida albicans 14936 after 48 hrs by broth microdilution method; type: functional; conditions: Candida albicans, 14936, 48 h
Procedure, shortened: (§3)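 Modified CLSI M27-A2 broth microdilution. Yeast at (0.5−1) × 10^3 CFU/mL in MOPS-buffered RPMI 1640 was mixed 1:1 with peptide serially diluted in 0.2% BSA and incubated 48 h at 28 °C. Absorbance was read at 492 nm; MIC is the lowest concentration inhibiting 95% of growth. Triplicate, three biological replicates.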

[5] = test system: Candida albicans; assay: Fungicidal activity against Candida albicans 14936 after 96 hrs; type: functional; conditions: Candida albicans, 14936, 96 h; read-out: MFC99.9; procedure, shortened: as §1
[6] = test system: Staphylococcus epidermidis; assay: Bactericidal activity against Staphylococcus epidermidis ATCC 12228; type: functional; conditions: read-out: MBC99.9; procedure, shortened: as §2
[7] = test system: Candida albicans; assay: Antifungal activity against Candida albicans cgmcc 2.2086 in presence of ZnCl2 by broth dilution method; type: functional
[8] = test system: Escherichia coli; assay: Bactericidal activity against Escherichia coli ATCC 25922; type: functional; conditions: read-out: MBC99.9; procedure, shortened: as §2
[9] = test system: Staphylococcus aureus; assay: Bactericidal activity against methicillin-resistant Staphylococcus aureus ATCC 4330; type: functional; conditions: read-out: MBC99.9
Procedure, shortened: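 Bacteria at (0.5−1) × 10^5 CFU/mL in MHB were exposed to serially diluted peptide (0.2% BSA) for 24 h at 37 °C, then 50 μL aliquots were plated on agar overnight. MBC is the lowest concentration killing >99.9% of cells. At least 3 repeats.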

[10] = test system: Candida albicans; assay: Antifungal activity against Candida albicans cgmcc 2.2086 in presence of FeCl3 by broth dilution method; type: functional
[11] = test system: Candida parapsilosis; assay: Fungicidal activity against Candida parapsilosis cgmcc 2.3989 after 96 hrs; type: functional; conditions: Lodderomyces parapsilosis, cgmcc 2.3989, 96 h; read-out: MFC99.9
Procedure, shortened: (§4)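 Wells from the 48 h, 28 °C RPMI 1640/MOPS microdilution plates were plated on YM agar and incubated a further 48 h at 28 °C. MFC is the lowest concentration killing at least 99.9% of cells. Run in triplicate with three biological replicates.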

[12] = test system: Candida albicans; assay: Fungicidal activity against Candida albicans SP3902 after 96 hrs; type: functional; conditions: SP3902, 96 h, read-out: MFC99.9; procedure, shortened: as §1
[13] = test system: Candida albicans; assay: Fungicidal activity against Candida albicans SP3876 after 96 hrs; type: functional; conditions: SP3876, 96 h, read-out: MFC99.9; procedure, shortened: as §1
[14] = test system: Candida albicans; assay: Antifungal activity against fluconazole-resistant Candida albicans 17546 after 48 hrs by broth microdilution method; type: functional; conditions: Candida albicans, 17546, 48 h; procedure, shortened: as §3
[15] = test system: Candida tropicalis; assay: Antifungal activity against Candida tropicalis cgmcc 2.1975 after 48 hrs by broth microdilution method; type: functional; conditions: cgmcc 2.1975, 48 h
Procedure, shortened: (§5)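 Modified CLSI M27-A2 broth microdilution. Yeast were suspended in MOPS-buffered RPMI 1640 at a final (0.5−1) × 10^3 CFU/mL and mixed 1:1 with peptide serially diluted in 0.2% BSA. Plates were incubated 48 h at 28 °C and read at A492. MIC is the lowest concentration giving 95% inhibition. Run in triplicate with three biological replicates.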

[16] = test system: Candida albicans; assay: Antifungal activity against Candida albicans SP3931 after 48 hrs by broth microdilution method; type: functional; conditions: SP3931, 48 h; procedure, shortened: as §3
[17] = test system: Candida albicans; assay: Antifungal activity against Candida albicans SP3876 after 48 hrs by broth microdilution method; type: functional; conditions: SP3876, 48 h; procedure, shortened: as §3
[18] = test system: Candida albicans; assay: Fungicidal activity against fluconazole-resistant Candida albicans 17546 after 96 hrs; type: functional; conditions: Candida albicans, 17546, 96 h; read-out: MFC99.9; procedure, shortened: as §1
[19] = test system: Candida albicans; assay: Antifungal activity against fluconazole-resistant Candida albicans 56452 after 48 hrs by broth microdilution method; type: functional; conditions: Candida albicans, 56452, 48 h; procedure, shortened: as §3
[20] = test system: Staphylococcus aureus; assay: Antibacterial activity against Staphylococcus aureus ATCC 25923 after 24 hrs; type: functional; conditions: ATCC 25923, 24 h
Procedure, shortened: (§6)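 Modified NCCLS broth microdilution. Mid-log bacteria at (0.5−1) × 10^5 CFU/mL in MHB were mixed 1:1 with peptide serially diluted in 0.2% BSA and incubated 24 h at 37 °C. Absorbance was read at 492 nm; MIC is the lowest concentration inhibiting 95% of growth. At least 3 repeats.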

[21] = test system: Candida parapsilosis; assay: Antifungal activity against Candida parapsilosis cgmcc 2.3989 after 48 hrs by broth microdilution method; type: functional; conditions: Lodderomyces parapsilosis, cgmcc 2.3989, 48 h; procedure, shortened: as §5
[22] = test system: Salmonella typhimurium; assay: Antibacterial activity against Salmonella typhimurium ATCC 14028 after 24 hrs; type: functional, Salmonella enterica subsp. enterica serovar Typhimurium; conditions: Salmonella enterica, ATCC 14028, 24 h
Procedure, shortened: (§7)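 Broth microdilution. Mid-log bacteria in MHB at a final (0.5−1) × 10^5 CFU/mL were mixed with equal volumes of peptide serially diluted in 0.2% BSA. Plates were incubated 24 h at 37 °C and read at A492. MIC is the lowest concentration inhibiting 95% of growth. Each test was repeated at least 3 times.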

[23] = test system: Pichia kudriavzevii; assay: Fungicidal activity against Candida krusei cgmcc 2.1857 after 96 hrs; type: functional; conditions: cgmcc 2.1857, 96 h, read-out: MFC99.9; procedure, shortened: as §4
[24] = test system: Candida albicans; assay: Antifungal activity against Candida albicans 58288 after 48 hrs by broth microdilution method; type: functional; conditions: Candida albicans, 58288, 48 h; procedure, shortened: as §3
[25] = test system: Staphylococcus epidermidis; assay: Antibacterial activity against Staphylococcus epidermidis ATCC 12228 after 24 hrs; type: functional; conditions: ATCC 12228, 24 h; procedure, shortened: as §7
[26] = test system: Escherichia coli; assay: Antibacterial activity against Escherichia coli ATCC 25922 after 24 hrs; type: functional; conditions: ATCC 25922, 24 h; procedure, shortened: as §7
[27] = test system: Staphylococcus aureus; assay: Antibacterial activity against methicillin-resistant Staphylococcus aureus ATCC 4330 after 24 hrs; type: functional; conditions: ATCC 4330, 24 h; procedure, shortened: as §6
[28] = test system: Salmonella typhimurium; assay: Bactericidal activity against Salmonella typhimurium ATCC 14028; type: functional, Salmonella enterica subsp. enterica serovar Typhimurium; conditions: Salmonella enterica, read-out: MBC99.9; procedure, shortened: as §2
[29] = test system: Escherichia coli; assay: Bactericidal activity against Escherichia coli 1005; type: functional; conditions: read-out: MBC99.9; procedure, shortened: as §2
[30] = test system: Candida tropicalis; assay: Fungicidal activity against Candida tropicalis cgmcc 2.1975 after 96 hrs; type: functional; conditions: cgmcc 2.1975, 96 h, read-out: MFC99.9; procedure, shortened: as §4
[31] = test system: Escherichia coli; assay: Antibacterial activity against Escherichia coli ATCC 25922 after 18 hrs in presence of ZnCl2 by broth dilution method; type: functional; conditions: ATCC 25922, 18 h
[32] = test system: Escherichia coli; assay: Antibacterial activity against Escherichia coli ATCC 25922 after 18 hrs in presence of CaCl2 by broth dilution method; type: functional; conditions: ATCC 25922, 18 h
[33] = test system: Escherichia coli; assay: Antibacterial activity against Escherichia coli ATCC 25922 after 18 hrs in presence of KCl by broth dilution method; type: functional; conditions: ATCC 25922, 18 h

| Molecule | MFC [1] [µM] | MFC [2] [µM] | MBC [3] [µM] | MIC95 [4] [µM] | MFC [5] [µM] | MBC [6] [µM] | MIC [7] [µM] | MBC [8] [µM] | MBC [9] [µM] | MIC [10] [µM] | MFC [11] [µM] | MFC [12] [µM] | MFC [13] [µM] | MIC95 [14] [µM] | MIC95 [15] [µM] | MIC95 [16] [µM] | MIC95 [17] [µM] | MFC [18] [µM] | MIC95 [19] [µM] | MIC95 [20] [µM] | other results |
| --- | --- | --- | --- | --- | --- | --- | --- | --- | --- | --- | --- | --- | --- | --- | --- | --- | --- | --- | --- | --- | --- |
| CC[C@H](C)[C@H](NC(=O)CN)C(=O)NCC(=O)N[C@@H](C)C(=O)N[C@H](C(=O)N[C@@H](CC(C)C)C(=O)N[C@@H](CCCCN)C(=O)N[C@H](C(=O)N[C@@H](CC(C)C)C(=O)N[C@H](C(=O)N[C@H](C(=O)NCC(=O)N[C@@H](CC(C)C)C(=O)N1CCC[C@H]1C(=O)N[C@@H](C)C(=O)N[C@@H](CC(C)C)C(=O)N[C@H](C(=O)N[C@@H](CO)C(=O)N[C@@H](Cc1c[nH]c2ccccc12)C(=O)N[C@H](C(=O)N[C@@H](CCCCN)C(=O)N[C@@H](CCCNC(=N)N)C(=O)N[C@@H](CCCCN)C(=O)N[C@@H](CCCNC(=N)N)C(=O)N[C@@H](CCC(N)=O)C(=O)N[C@@H](CCC(N)=O)C(N)=O)[C@@H](C)CC)[C@@H](C)CC)[C@@H](C)O)[C@@H](C)O)C(C)C)C(C)C [MELITTIN] | 4 (≈ 11.4 µg/mL) | 4 (≈ 11.4 µg/mL) | 8 (≈ 22.8 µg/mL) | 4 (≈ 11.4 µg/mL) | 8 (≈ 22.8 µg/mL) | 1 (≈ 2.85 µg/mL) | 4 | 2 (≈ 5.69 µg/mL) | 1 (≈ 2.85 µg/mL) | 4 | 2 (≈ 5.69 µg/mL) | 2 (≈ 5.69 µg/mL) | 4 (≈ 11.4 µg/mL) | 8 (≈ 22.8 µg/mL) | 4 (≈ 11.4 µg/mL) | 8 (≈ 22.8 µg/mL) | 4 (≈ 11.4 µg/mL) | 8 (≈ 22.8 µg/mL) | 8 (≈ 22.8 µg/mL) | 4 (≈ 11.4 µg/mL) | MIC95 [21]: 2 µM (≈ 5.69 µg/mL); MIC95 [22]: 1 µM (≈ 2.85 µg/mL); MFC [23]: 4 µM (≈ 11.4 µg/mL); MIC95 [24]: 4 µM (≈ 11.4 µg/mL); MIC95 [25]: 0.5 µM (≈ 1.42 µg/mL); MIC95 [26]: 2 µM (≈ 5.69 µg/mL); MIC95 [27]: 1 µM (≈ 2.85 µg/mL); MBC [28]: 2 µM (≈ 5.69 µg/mL); MBC [29]: 2 µM (≈ 5.69 µg/mL); MFC [30]: 8 µM (≈ 22.8 µg/mL) |
| H-FFRRFRRFF-NH2 | 32 | 32 | 32 | 16 | 32 | 8 | 32 | 8 | 4 | 32 | > 64 | 32 | 32 | 4 | 4 | 16 | 16 | 8 | 16 | 4 | MIC [31]: 8 µM; MIC [32]: 32 µM; MIC95 [21]: > 64 µM; MIC [33]: 8 µM; MIC95 [22]: 4 µM; MFC [23]: 4 µM; MIC95 [24]: 16 µM; MIC95 [25]: 4 µM; MIC95 [26]: 8 µM; MIC95 [27]: 4 µM; MBC [28]: 8 µM; MBC [29]: 16 µM; MFC [30]: 8 µM |
| H-IIRRIRRII-NH2 | 64 | 64 | > 64 | > 64 | > 64 | > 64 | 64 | 32 | > 64 | 64 | > 64 | > 64 | > 64 | > 64 | 4 | > 64 | > 64 | > 64 | 64 | > 64 | MIC [31]: 32 µM; MIC [32]: 64 µM; MIC95 [21]: > 64 µM; MIC [33]: 32 µM; MIC95 [22]: 64 µM; MFC [23]: 16 µM; MIC95 [24]: > 64 µM; MIC95 [25]: 64 µM; MIC95 [26]: 32 µM; MIC95 [27]: 64 µM; MBC [28]: > 64 µM; MBC [29]: 32 µM; MFC [30]: 8 µM |
